Laboratory results published in PubChem BioAssay.
Unmarked numbers belong to inactive results. Inconclusive results are not listed. Active and inactive are the calls of the source.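 Rule for the calls, unless noted: active = cell viability at or below a set limit in both duplicate runs, the limit being the all-compound median minus 4 SD (cut at about 23% in these data, passing the limit was not always enough); inconclusive = no clear call, values can overlap the other calls; inactive = the rest.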

Columns and labels:
[1] = OD615 S. cerevisiae growth inhibition, permissive medium, pilot counter-assay, permissive growth control for S. cerevisiae lifespan shortening project (AID 705;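 active = growth inhibition above 25% in both replicates, a cutoff set 3 SD above the mean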); settings: OD615, 24 h, at 10 µM, hits give high values
Procedure, shortened: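 Material: engineered DeaD yeast; compound dosing: one dose 10 µM, DMSO 0.25% final; measure: yeast growth inhibition indicated by reduced 24 h OD615; detection: OD615 turbidity read; incubation: cells pre-grown 4 h, then 24 h compound exposure, 30 °C humidified; medium: permissive synthetic complete medium with raffinose and galactose carbon sources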

[2] = Restrictive medium S. cerevisiae growth inhibition, OD615, pilot screen of yeast lifespan reduction project, restrictive growth control (AID 706;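 active = growth inhibition above a set limit, 3 SD over mean compound inhibition, in both replicates, cut at about 43% in these data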;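 note: modified DeaD lifespan yeast strain shifted to restrictive glucose medium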); settings: OD615, 48 h, at 10 µM, hits give high values
Procedure, shortened: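 material = engineered S. cerevisiae DeaD strain | medium = glucose-based CSMM-D restrictive medium | times = 4 h pre-incubation, 48 h exposure at 30 °C | technique = OD615 absorbance reading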

[3] = viability gain of MRP-1-high H69AR cells under doxorubicin, pilot screen, MRP-1 activator project, CellTiter-Glo, duplicate (AID 807;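 active = viability increase at or above a cutoff of the median across tested compounds plus 3 SD, cut at about 8.5% in these data, passing the limit was not always enough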;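 note: compound pretreatment 18-22 h then 72 h combined with doxorubicin; 0% = doxorubicin alone and 100% = vehicle without doxorubicin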); settings: H69AR viability with doxorubicin, CellTiter-Glo luminescence; at 10 µM; hits give high values
[4] = growth suppression of beta-catenin knockout HCT116, pilot screen, human colon tumor cells (AID 823); settings: CellTiter-Glo, 60 h, at 10 µM, hits give low values;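 note: 0% = wells killed by 20 µM Hyamine and 100% = untreated DMSO cell wells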
[5] = growth suppression of PTEN-deleted HCT116, pilot screen, cell-based, HCT116 clonal line, CellTiter-Glo (AID 824;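 active = viability at or below 27.92% in each of two runs, the all-compound median minus 4 SD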;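 note: 0% = 20 µM Hyamine control and 100% = vehicle cell control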); settings: 60 h, at 10 µM, hits give low values
[6] = inhibitors of the yeast RAM network, pilot screen, dse1pr::URA3 reporter, 5-FOA selection (AID 869;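 active = inhibition over a set limit, the all-compound mean plus 3 SD, in both replicate runs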;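 note: 0% = DMSO wells with no growth and 100% = 10 µM 1-NA-PP1 with full growth; RAM network block rescues cells from 5-FOA so hits raise OD615 growth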); settings: S. cerevisiae dse1pr::URA3 5-FOA growth, OD615, 2 d; at 10 µM; hits give high values; strain carries analog-sensitive mutant Cbk1 kinase
[7] = RAM signaling pathway blockade in yeast – S. cerevisiae, Pdr1DBD-CYC8 efflux-inhibited sensitized strain, primary screen (AID 1298;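 active = RAM network inhibition above 8.4% in each of two replicates, 3 SD over the compound average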;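 note: 0% = DMSO untreated cells without growth and 100% = 10 µM 1-NA-PP1 full growth; higher means more yeast growth rescued from 5-FOA killing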); settings: S. cerevisiae cbk1-as DSE1-URA3 strain, 5-FOA growth OD615, 2 d; at 50 µM; hits give high values

Row | SMILES | growth inhibition [1] | growth inhibition [2] | viability increase [3] [%] | viability [4] | viability [5] | inhibition [6] [%] | RAM network inhibition [7] [%]
1 | COc1ccc(OC)c(N(CC(=O)NCCSc2ccccc2)S(C)(=O)=O)c1 | -4.86% | -9.71% | -3.1 | 96.9% | 95.5% | 0.23 | 4.35
2 | O=C1CC(c2ccccc2)CC(O)=C1C=NCCN1CCNCC1 (stereo unspecified) | -21.5% | -14.2% | 1.22 | 99.2% | 98.1% | -0.42 | -1.05
3 | CCNC(=O)c1c(N)sc2c1CCCCC2 | -5.81% | 1.6% | -2.57 | 103% | 100% | 1.88 | 4.23
4 | COc1ccc2cc3c(N)nn(C(=O)Cc4ccccc4OC)c3nc2c1 | 10.1% | 17.7% | -8.54 | 2.78% (active) | 5.52% (active) | 0.65 | 2.84
5 | COc1ccc2[nH]c(C)c(CCN3C(=O)C4CC=CCC4C3=O)c2c1 (stereo unspecified) | -14.4% | -15.3% | 0.77 | 105% | 89.2% | 0.55 | 2.77
6 | CNC(=O)c1ccsc1NC(=O)c1ccc(Cl)s1 | -0.67% | 14.4% | -3.2 | 103% | 85.6% | 1.08 | 2.36
7 | CCCCn1c(CCC(=O)O)ccc1-c1cccs1 | 6.82% | 10.6% | -3.36 | 97.1% | 94.8% | 0.85 | -1.84
8 | O=C(NCCCN1CCOCC1)NC12CC3CC(CC(C3)C1)C2 | -1.84% | 2.31% | -0.98 | 104% | 105% | 0.625 | 0.01
9 | CN(Cc1ccco1)C(=O)C(Cc1ccccc1)NS(=O)(=O)c1ccc2c(c1)CCC(=O)N2 (stereo unspecified) | -11.9% | -12.3% | -4.4 | 94.9% | 84.4% | 2.2 | 3.45
10 | Cc1nn(-c2cccc(C(F)(F)F)c2)c(Cl)c1/C=N/n1cnnc1 | -2.49% | 17% | -6.44 | 87.7% | 85.7% | -0.18 | 1.77
11 | CC1(C)C(c2ccccc2)=[N+]([O-])CN1O | 1.85% | 9.78% | -2.5 | 107% | 96.3% | -0.14 | -0.11
12 | CCc1cc(=O)oc2cc(C)cc(O)c12 | -16.6% | -7.76% | -1.72 | 95.3% | 99.8% | 0.2 | 1.99
13 | CCC(Sc1nc(C)cc(=O)[nH]1)C(=O)Nc1ccc(Cl)cn1 (stereo unspecified) | -2.36% | 26.5% | -3.4 | 98.9% | 96.7% | 1.84 | 3.08
14 | CCC(C)[C@@H](C(=O)Nc1ccc2c(c1)OCO2)N1Cc2ccccc2C1=O (stereo partly specified) | -14.7% | -13.5% | -2.97 | 91.5% | 75.1% | 0.51 | 4.42
15 | CC1Cn2c(nnc2-c2cccc(N)c2)S1 (stereo unspecified) | 1.06% | 14.3% | -1.3 | 98.7% | 100% | 1.52 | 3.44
16 | O=C(Nc1nnc(CC(=O)N2CCCC2)s1)c1cnccn1 | -3.58% | 4.7% | -1.2 | 104% | 100% | 1.66 | -0.94
17 | FC(F)(F)c1nnc2ccc(-n3ccnc3)nn12 | -9.92% | -28.6% | -1.45 | 103% | 88.4% | 0.61 | 3.79

Row | SMILES | growth inhibition [1] | growth inhibition [2] | viability increase [3] [%] | viability [4] | viability [5] | inhibition [6] [%] | RAM network inhibition [7] [%]
18 | N#Cc1ccc(N2CCN(C(=O)c3cccc(F)c3)CC2)c(F)c1 | 6.81% | 4.18% | -2.03 | 98.4% | 87.8% | 2.12 | 0.57
19 | O=C(COC(=O)C(O)c1ccccc1)c1ccc2c(c1)OCCO2 (stereo unspecified) | -4.38% | -9.29% | -0.39 | 97.1% | 106% | 1.27 | 4.89
20 | CCN(CC)CCCN1C(=O)C(O)=C(C(C)=O)C1c1ccc(OC)cc1OC (stereo unspecified) | -0.68% | -3.67% | -2.64 | 98.5% | 92.4% | 1.03 | 1.44
21 | c1ccc(Cc2nnc3sc(-c4ccc5c(c4)OCCO5)nn23)cc1 | 4.51% | 55.8% (active) | 0.47 | 105% | 93.5% | 1.33 | 12.8
22 | CNC(=O)CN1C(=O)CSc2ncccc21 | 10.1% | 2.23% | -0.85 | 101% | 92.2% | 1.78 | -1.94
23 | O=S(=O)(c1cccc(-c2nnc(-c3cccnc3)o2)c1)N1CCCCC1 | 1.58% | -5.17% | -3.4 | 86.9% | 84.7% | 1.22 | 2.99
24 | COc1ccc(N=C(N(C)C)P(=O)(N(C)C)N(C)C)cc1 | -5.46% | 0.105% | -1.44 | 103% | 98.4% | 0.22 | 6.63
25 | CC(C)(C)c1ccc(OCC(=O)N2CCN(C=O)CC2)cc1 | -6.68% | -10.2% | -2.64 | 98.1% | 100% | 1.25 | 0.67
26 | Cc1ccc(NC(=O)CSC2=C(C#N)C(c3ccc4c(c3)OCO4)C3=C(CCCC3=O)N2)c(C)c1 (stereo unspecified) | 21.3% | 59.1% (active) | -5.27 | 73.7% | 72.7% | 1.4 | 5.06
27 | O=C(Nc1nc(-c2ccccn2)cs1)C1COc2ccccc2O1 (stereo unspecified) | 84.5% (active) | 96.9% (active) | -0.68 | 10.3% (active) | 11.5% (active) | 0.255 | -2.19
28 | COC(=O)c1c(-c2cccc(OC)c2)csc1N | -8.46% | 1.4% | -4.63 | 103% | 100% | 1.37 | 0.9
29 | COc1ccc(NC(=O)N(Cc2ccc(C)cc2)Cc2ccccn2)c(OC)c1 | -3.04% | 7.11% | -1.9 | 91% | 96% | 0.455 | 4.18
30 | c1cc2c3c(cccc3c1)C(N1CCCCC1)=N2 | 1.8% | -3.38% | -4.54 | 72.1% | 74.4% | 0.665 | 1.88
31 | CCCCCOC(=O)c1[nH]c2c(c1C)C(=O)CC(c1ccco1)C2 (stereo unspecified) | -15% | -3.28% | -5.25 | 14.5% (active) | 16.3% (active) | 0.18 | -0.31
32 | Cc1nn(C)c(C)c1N=Cc1c(O)ccc2ccccc12 | -25.2% | -28.4% | -1.72 | 105% | 92.1% | -0.015 | -0.32
33 | CCn1c(CNC(=O)C23CC4CC(CC(C4)C2)C3)nnc1SCC(=O)Nc1nnc(C)s1 | 2.36% | 24.3% | 0.62 | 96.7% | 96.9% | 2.5 | 2.71
